Type in all cases: functional
The test system of test [1] is Mus musculus. Kind of test: (§1) Antitrypanosomal activity was evaluated against Trypanosoma rhodesiense infections in mice, at dose 26 mg/kg, administered subcutaneously;Toxic. Conditions: route subcutaneous. The method, boiled down: (§2)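 IUR/HA Swiss mice (six weeks old, 30-32 g) infected i.p. with Wellcome CT strain T. rhodesiense. A single subcutaneous dose in peanut oil was given about 2 h after inoculation, with five mice per dose level. Positive control was stilbamidine or 2-hydroxystilbamidine isethionate at 40 mg/kg. Deaths before day 4 were scored toxic, and 30-day survivors cured.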

The subject of test [2] is Trypanosoma brucei rhodesiense. As to the kind of experiment: Antitrypanosomal activity against Trypanosoma rhodesiense infections in mice, 424 mg/kg administered subcutaneously. Conditions: route subcutaneous. The method, boiled down:
as §2

Test [3] relates to Trypanosoma brucei rhodesiense. As to the kind of experiment: Antitrypanosomal activity was evaluated against Trypanosoma rhodesiense infections in mice, at dose 106 mg/kg, administered subcutaneously. Conditions: route subcutaneous. A digest of the protocol: as §2
Test [4] has as its system Trypanosoma brucei rhodesiense. Kind of test: Antitrypanosomal activity was evaluated against Trypanosoma rhodesiense infections in mice, at dose 1.6 mg/kg, administered subcutaneously. The note with it: route subcutaneous. A digest of the protocol: (§3)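 Six-week-old IUR/HA Swiss mice (30-32 g), 5 per dose, infected ip with 0.5 mL of a 1:50 000 dilution of heparinized heart blood from donor mice infected 3 days before (Wellcome CT strain). Single sc dose in peanut oil about 2 h post-inoculation. Deaths before day 4 counted toxic. ΔMST versus untreated controls; survivors at 30 days counted cured.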

Test [5] relates to Trypanosoma brucei rhodesiense. Kind of test: Anti-trypanosomal activity against Trypanosoma rhodesiense infections in mice, 26 mg/kg administered subcutaneously. The note with it: route subcutaneous. The method, boiled down:
as §3

Test [6] relates to Trypanosoma brucei rhodesiense. Kind of test: Antitrypanosomal activity against Trypanosoma rhodesiense infections in mice, 3.3 mg/kg administered subcutaneously. Conditions: route subcutaneous. The method, boiled down:
as §3

For test [7], the system named is Trypanosoma brucei rhodesiense. Kind of test: Antitrypanosomal activity against Trypanosoma rhodesiense infections in mice, 6.6 mg/kg administered subcutaneously. Conditions: route subcutaneous. A digest of the protocol:
as §3

The subject of test [8] is Mus musculus. As to the kind of experiment: Antitrypanosomal activity was evaluated against Trypanosoma rhodesiense infections in mice, at dose 13 mg/kg, administered subcutaneously; Cures. The note with it: route subcutaneous. A digest of the protocol: as §2
Test [9] has as its system Mus musculus. As to the kind of experiment: Antitrypanosomal activity was evaluated against Trypanosoma rhodesiense infections in mice, at dose 26 mg/kg, administered subcutaneously; Cures. Conditions: route subcutaneous. The method, boiled down:
as §2

The test system of test [10] is Mus musculus. As to the kind of experiment: Antitrypanosomal activity was evaluated against Trypanosoma rhodesiense infections in mice, at dose 53 mg/kg, administered subcutaneously; Cures. Conditions: route subcutaneous. A digest of the protocol: as §2
The subject of test [11] is Mus musculus. As to the kind of experiment: (§4) Antitrypanosomal activity was evaluated against Trypanosoma rhodesiense infections in mice, at dose 53 mg/kg, administered subcutaneously. Conditions: route subcutaneous. A digest of the protocol: as §2
Test [12] concerns Mus musculus. Kind of test: Antitrypanosomal activity was evaluated against Trypanosoma rhodesiense infections in mice, at dose 6.6 mg/kg, administered subcutaneously. Conditions: route subcutaneous. A digest of the protocol:
as §2

Test [13] relates to Trypanosoma brucei rhodesiense. Described as §4. Conditions: route subcutaneous. A digest of the protocol: as §3
For test [14], the system named is Mus musculus. Kind of test: Antitrypanosomal activity was evaluated against Trypanosoma rhodesiense infections in mice, at dose 424 mg/kg, administered orally. The note with it: route oral. The method, boiled down:
(§5)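 Oral dosing of IUR/HA Swiss mice (six weeks old, 30-32 g) infected i.p. with Wellcome CT strain T. rhodesiense, with five mice per dose level. Survival was followed for 30 days. Deaths before day 4 were counted as toxic and 30-day survivors as cured. ΔMST is the difference in mean survival time between treated and control mice.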

The subject of test [15] is Mus musculus. As to the kind of experiment: Antitrypanosomal activity was evaluated against Trypanosoma rhodesiense infections in mice, at dose 106 mg/kg, administered orally;Toxic. The method, boiled down:
as §5

Test [16] deals with Mus musculus. Kind of test: Antitrypanosomal activity was evaluated against Trypanosoma rhodesiense infections in mice, at dose 106 mg/kg, administered orally. Conditions: route oral.
The subject of test [17] is Mus musculus. As to the kind of experiment: Antitrypanosomal activity was evaluated against Trypanosoma rhodesiense infections in mice, at dose 26 mg/kg, administered orally. Conditions: route oral.
The test system of test [18] is Trypanosoma brucei rhodesiense. As to the kind of experiment: Antitrypanosomal activity was evaluated against Trypanosoma rhodesiense infections in mice, at dose 26 mg/kg, administered subcutaneously. The note with it: route subcutaneous. A digest of the protocol: as §2
Test [19] has as its system Mus musculus. As to the kind of experiment: Antitrypanosomal activity was evaluated against Trypanosoma rhodesiense infections in mice, at dose 13 mg/kg, administered subcutaneously. The note with it: route subcutaneous. A digest of the protocol: as §2
The subject of test [20] is Mus musculus. Kind of test: (§6) Antitrypanosomal activity was evaluated against Trypanosoma rhodesiense infections in mice, at dose 26 mg/kg, administered subcutaneously;Cures. The note with it: route subcutaneous. A digest of the protocol: as §2
Test [21] deals with Trypanosoma brucei rhodesiense. The test is described as §1. Conditions: route subcutaneous. A digest of the protocol: as §2
In test [22] the test system is Mus musculus. Kind of test: Antitrypanosomal activity was evaluated against Trypanosoma rhodesiense infections in mice, at dose 13 mg/kg, administered subcutaneously;Cures. The note with it: route subcutaneous. A digest of the protocol: as §2
The test system of test [23] is Mus musculus. Kind of test: Antitrypanosomal activity was evaluated against Trypanosoma rhodesiense infections in mice, at dose 1.6mg/kg, administered subcutaneously;Cures. A digest of the protocol:
as §2

Test [24] deals with Mus musculus. Kind of test: Antitrypanosomal activity was evaluated against Trypanosoma rhodesiense infections in mice, at dose 106 mg/kg, administered subcutaneously;Cures. The note with it: route subcutaneous. The method, boiled down: as §2
Test [25] has as its system Mus musculus. Kind of test: Antitrypanosomal activity was evaluated against Trypanosoma rhodesiense infections in mice, at dose 6.6 mg/kg, administered subcutaneously;Cures. The note with it: route subcutaneous. A digest of the protocol:
as §2

The subject of test [26] is Mus musculus. As to the kind of experiment: Antitrypanosomal activity was evaluated against Trypanosoma rhodesiense infections in mice, at dose 3.3 mg/kg, administered subcutaneously;Cures. Conditions: route subcutaneous. The method, boiled down:
as §2

Test [27] concerns Mus musculus. As to the kind of experiment: Antitrypanosomal activity was evaluated against Trypanosoma rhodesiense infections in mice, at dose 53 mg/kg, administered subcutaneously;Cures. The note with it: route subcutaneous. A digest of the protocol: as §2
Test [28] deals with Mus musculus. Kind of test: Antitrypanosomal activity was evaluated against Trypanosoma rhodesiense infections in mice, at dose 53 mg/kg, administered subcutaneously;Toxic. Conditions: route subcutaneous. A digest of the protocol:
as §2

The test system of test [29] is Trypanosoma brucei rhodesiense. As to the kind of experiment: Antitrypanosomal activity was evaluated against Trypanosoma rhodesiense infections in mice, at dose 106 mg/kg, administered subcutaneously;Toxic. Conditions: route subcutaneous. The method, boiled down:
as §2

The subject of test [30] is Mus musculus. As to the kind of experiment: Antitrypanosomal activity was evaluated against Trypanosoma rhodesiense infections in mice, at dose 212 mg/kg, administered subcutaneously;Toxic. Conditions: route subcutaneous. A digest of the protocol:
as §2

In test [31] the test system is Trypanosoma brucei rhodesiense. As to the kind of experiment: Antitrypanosomal activity against Trypanosoma rhodesiense infections in mice, 106 mg/kg administered subcutaneously. Conditions: route subcutaneous. A digest of the protocol:
as §3

In test [32] the test system is Trypanosoma brucei rhodesiense. Kind of test: (§7) Antitrypanosomal activity was evaluated against Trypanosoma rhodesiense infections in mice, at dose 212 mg/kg, administered subcutaneously. The note with it: route subcutaneous. A digest of the protocol: as §3
The test system of test [33] is Mus musculus. Described as §6. The note with it: route subcutaneous. A digest of the protocol:
as §3
This is another data set of the same source.

Test [34] relates to Mus musculus. The description is as §7. The note with it: route subcutaneous. The method, boiled down:
as §2

Values joined by “and” are separate entries in the source; they are usually repeats but may differ in a detail not shown here. Equal entries are not always repeated.

These results are taken from ChEMBL document CHEMBL1122854, “Novel bis[1,6-dihydro-6,6-dimethyl-1,3,5-triazine-2,4-diamines] as antitrypanosomal agents” (1985).

Regarding `Cc1cc(N2C(N)=NC(N)=NC2(C)C)ccc1CCc1ccc(N2C(N)=NC(N)=NC2(C)C)cc1C.Cl.Cl`, the Toxic with Mus musculus [1] turned out to be 3; in test [2] it was 5; in test [3] it was 5. Besides, the “Delta MST” value in [4] came out at 0.8 days; in test [5] it was 1.4 days; in test [6], 0.4 days; in test [7] it was 1 days.
In the case of `CC1(C)N=C(N)N=C(N)N1c1ccc(OCOc2ccc(N3C(N)=NC(N)=NC3(C)C)cc2)cc1.Cl.Cl`, the Cures in the test with Mus musculus [8] was 3; in the test on Mus musculus [9] it was 3; in the test with Mus musculus [10] it was 1; in the test on Mus musculus [12], 1. In addition, the values for the Toxic (in [2]; with Mus musculus [11]; in test [3]) were 5, 2 and 5, respectively. Moreover, the “Delta MST” value in test [4] worked out at 1 days; in [5] it was 1.8 days; in [6], 1.2 days; in test [7], 2.3 days; in test [13], 9 days.
As for `CC1(C)N=C(N)N=C(N)N1c1ccc(Oc2ccc(Oc3ccc(N4C(N)=NC(N)=NC4(C)C)cc3)cc2)cc1.Cl.Cl`, the values for the Toxic in the test with Mus musculus [14] and with Mus musculus [15] were 5 and 4, respectively. For the same compound, the “Delta MST” value with Mus musculus [16] turned out to be 1.9 days; in the test with Mus musculus [17], 0.5 days.
`CC1(C)N=C(N)N=C(N)N1c1ccc(OCCCCCCOc2ccc(N3C(N)=NC(N)=NC3(C)C)cc2)cc1.Cl.Cl`: the Toxic in test [2] turned out to be 5; in the test on Mus musculus [12] it was 1; in test [18], 5; in test [3] it was 5; with Mus musculus [19], 5.
`CC1(C)N=C(N)N=C(N)N1c1ccc(NC(=O)Nc2ccc(N3C(N)=NC(N)=NC3(C)C)cc2)cc1.Cl.Cl`: in the test with Mus musculus [20], the Cures was found to be 1. Besides, the Toxic in [21] was found to be 1; in test [2] it was 5; in the test on Mus musculus [11], 5; in test [3], 5.
Regarding `CC1(C)N=C(N)N=C(N)N1c1ccc2c(c1)Cc1cc(N3C(N)=NC(N)=NC3(C)C)ccc1-2.Cl.Cl`, the Cures stood at 3 in the test with Mus musculus [22]; 1 in the test on Mus musculus [23]; 1 in the test on Mus musculus [24]; 2 in the test on Mus musculus [25]; 1 in the test with Mus musculus [26]; 4 with Mus musculus [27]. For the same compound, the Toxic in [2] is listed as 5; in the test with Mus musculus [28], 1; in [29], 3; with Mus musculus [30] it was 4. The “Delta MST” value came to 3 days in [4]; 2 days in test [31]; 26 days in test [32]; 4.5 days in test [5]; 3 days in the test with Mus musculus [33]; 4 days in test [6]. For the same compound, the “Delta MST” value in [7] worked out at 4.3 days.
Take `CC1(C)N=C(N)N=C(N)N1c1ccc(C(c2ccccc2)c2ccc(N3C(N)=NC(N)=NC3(C)C)cc2)cc1.Cl.Cl`: the Toxic in test [2] is 5; in [3], 2; with Mus musculus [34], 2. In addition, the “Delta MST” value in test [31] is 4.3 days; in test [32], 4.3 days; in test [13] (53 mg/kg), 2.3 days and 2.8 days.
